From publication PMC5421726 (Clinical and Translational Science, 2017)
Values belong to the molecule of their own block, whether it stands above or below them.

Tests used:
HbA1c [1] = assay: PK/PD model relating tPDE4i to HbA1c in db/db mice; type: in vivo
Method in brief: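 Once-daily dosing of db/db mice for 28 days: test compound at 1, 3 or 10 mg/kg/day, reference PDE4 inhibitor at 0.3, 1 or 3 mg/kg/day, its N-oxide metabolite at 3 mg/kg/day, vehicle 4% methocel. HbA1c read on days -1, 14 and 28. Emax model links HbA1c rise over time to individual tPDE4i. Fit by nonlinear mixed-effects modelling with FOCE-interaction; checked by visual predictive check (200 simulations).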

PDE4 = assay: Total PDE4 inhibition; type: in vivo; settings: db/db mice, geometric mean; for Complete tPDE4i: roflumilast + roflumilast N-oxide
[2] = Unbound fraction in mouse plasma in vitro; type: in vitro ADME
diabetic mouse model = settings: cited from earlier work
HbA1c [3] = settings: clinical setting; cited from earlier work
[4] = Population pharmacokinetic analysis in db/db mice; type: in vivo; settings: after roflumilast-N-oxide dosing
[5] = roflumilast N-oxide 3 mg/kg/day

Compound: O=C(Nc1c(Cl)c[n+]([O-])cc1Cl)c1ccc(OC(F)F)c(OCC2CC2)c1 [roflumilast(‐N‐oxide)]
- PDE50 (tPDE4i leading to half-maximum effect on HbA1c) (HbA1c [1]; final PK/PD model estimate, 28 days): 27.1

- fraction unbound [2]: 0.037
Compound: O=C(Nc1c(Cl)cncc1Cl)c1ccc(OC(F)F)c(OCC2CC2)c1 [roflumilast]
- tPDE4irof (PDE4; roflumilast 0.3 mg/kg/day): 0.744
- tPDE4irofNO (PDE4; roflumilast 0.3 mg/kg/day): 0.731
- Complete tPDE4i (PDE4; roflumilast 0.3 mg/kg/day): 1.49
- tPDE4irof (PDE4; roflumilast 1 mg/kg/day): 2.23
- tPDE4irofNO (PDE4; roflumilast 1 mg/kg/day): 2.31
- tPDE4irof (PDE4; roflumilast 3 mg/kg/day): 6.56
- tPDE4irofNO (PDE4; roflumilast 3 mg/kg/day): 7.18
- Complete tPDE4i (PDE4; roflumilast 3 mg/kg/day): 13.8
- Dose required to reach half-maximum effect on HbA1c (HbA1c [1]; calculated from PDE50): 5.9 mg/kg
- Antidiabetic efficacy (diabetic mouse model): significant antidiabetic efficacy
- HbA1c levels (HbA1c [3]): significantly reduced

Compound: O=C(Nc1c(Cl)c[n+]([O-])cc1Cl)c1ccc(OC(F)F)c(OCC2CC2)c1 [roflumilast‐N‐oxide]
- Exposure of roflumilast relative to roflumilast-N-oxide [4]: 2.6 % of roflumilast‐N‐oxide
- Apparent roflumilast clearance ([4]; two-compartment model): 41.8 L/h
- Apparent roflumilast-N-oxide clearance ([4]; two-compartment model): 1.09 L/h
- tPDE4irof (PDE4; [5]): 0.375
- tPDE4irofNO (PDE4; [5]): 22.1
- Complete tPDE4i (PDE4; [5]): 22.5
